# UHRF1 MBD2 ctr = UHRF1 methylated DNA binding inhibitors, primary screen, counter-screen for MBD2 inhibitor project, biochemical, TR-FRET, human UHRF1, single concentration; E3 ubiquitin-protein ligase UHRF1 (Homo sapiens), Q96T88; 370,000 tested, 0.75% active; inhibition, % at 4.4 µM; UHRF1 binding to methylated oligo;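 further: UHRF1 SRA domain binding a hemimethylated CpG hairpin DNA probe; 0% = median of test compound wells and 100% = reference inhibitor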
# MBD2 inh = inhibitors of MBD2 binding to methylated DNA, primary screen, biochemical, TR-FRET, DNA-binding domain, human. 370,000 tested, 0.31% active. inhibition, % at 4.4 µM. MBD2 binding to methylated oligonucleotide. Methyl-CpG-binding domain protein 2 (Homo sapiens), Q9UBB5; in the data active means inhibition above about 13%
# Casp6 inh = human caspase-6 inhibitors, primary screen, biochemical, VEID-R110 fluorescence, single point, set 2; purified caspase-6, Z-VEID-R110 cleavage fluorescence; inhibition, % at 12.5 µM; 350,000 tested, 0.53% active; AID 686996, 2013;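 active means mean inhibition across replicates at least about 35%, with every replicate also reaching that limit, limit read from the data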;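 further: 0% = median of neutral control wells and 100% = no fluorescence left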
# LEDGF integ inh = blockers of LEDGF/p75-dependent integrase strand transfer – biochemical, TR-FRET, high throughput, primary screen; HIV-1 integrase (with human LEDGF/p75); TR-FRET IN-LEDGF/p75 DNA integration, Eu/Cy5; inhibition, % at 3.7 µM; 370,000 tested, 0.64% active; AID 743269, 2014;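 active means inhibition above the screen-wide mean plus 3 SD, cut at about 13% in these data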;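 further: signal is the Cy5 over europium emission ratio at 671 and 618 nm; 0% = plate median of compound wells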
# TDP2 absorb = human TDP2 enzyme inhibitors, primary screen, biochemical, epi absorbance, recombinant enzyme. Tyrosyl-DNA phosphodiesterase 2 (Homo sapiens), O95551. T5PNP hydrolysis, p-nitrophenol absorbance 415 nm. inhibition, % at 12.8 µM. 370,000 tested, 0.34% active;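 active means inhibition above the mean of all tested compounds plus 3 SD, set per campaign, cut at about 25% in these data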;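 further: 0% = DMSO with enzyme and 100% = buffer with substrate but no TDP2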
#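 Assay system: recombinant human TDP2 / Reagent: T5PNP substrate at 5 mM, a TopII-DNA adduct mimic / Measured by: epi absorbance from released p-nitrophenol / Evaluation: % inhibition relative to enzyme-containing and enzyme-free wells / Control set: enzyme-free and DMSO wells / Replicates: each compound tested once, singlicate / Schedule: enzyme reaction with compound for 2 h at 37 °C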
# NSD2 HMT inh = NSD2 histone methyltransferase inhibitors, primary screen, biochemical, AlphaScreen, single concentration, set 2; inhibition, % at 12.5 µM; Histone-lysine N-methyltransferase NSD2 (Homo sapiens), O96028; NSD2 peptide methylation, 120 min; 310,000 tested, 0.54% active; AID 743445, 2014; in the data active means inhibition above about 50%
# UHRF1 ctr MBD2 = UHRF1 methylated DNA binding inhibitors, counter-screen for MBD2 inhibitor project, biochemical, TR-FRET, human UHRF1; inhibition, % at 4.4 µM; AID 720530, 2013; 1,000 tested, 25% active; shares compounds with MBD2 inh; UHRF1 binding to methylated oligonucleotide;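 further: UHRF1 SRA domain binding a labeled hemimethylated CpG hairpin DNA; 0% = vehicle only and 100% = reference inhibitor with vehicle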
# MBD2 DBD conf = inhibitors of MBD2 binding to methylated DNA, confirmation, biochemical, TR-FRET, DNA-binding domain, human | shares compounds with MBD2 inh | 1,000 tested, 26% active | AID 720531, 2013 | TR-FRET MBD2-DBD binding to methylated oligonucleotide | inhibition, % at 4.4 µM; in the data active means inhibition above about 14%
# * hit, by the source's call; / = no result shown. The list is not random: actives were taken first. Their share in the collection is about 1.8%. Unless noted, no stated cut-off is given here; in the data, active means inhibition above about 21%; inactive means the rest.
SMILES,UHRF1 MBD2 ctr,MBD2 inh,Casp6 inh,LEDGF integ inh,TDP2 absorb,NSD2 HMT inh,UHRF1 ctr MBD2,MBD2 DBD conf
CC(C)NC(=O)Nc1cccc2c1O[C@@H](CN(C)Cc1ccccc1)[C@@H](C)CN([C@H](C)CO)C2=O,/,/,0,/,/,/,/,/
O=[N+]([O-])c1cc(Cl)c2cccnc2c1O,-11,-15,/,-4,-3,1,/,/
C/C=C/C=[N+](\[O-])C(C)/C(=N/O)c1ccc(F)cc1 (centres undefined),5,14*,/,1,8,-2,1,1
O=S(=O)(NCC1CCCO1)c1ccc2oc3ccc(S(=O)(=O)NCC4CCCO4)cc3c2c1 (centres undefined),-2,18*,/,2,6,-2,12,3
COc1ccc2c3c([nH]c2c1)[C@@H](CO)N(Cc1nccs1)CC31CCN(C(=O)C2CCOCC2)CC1,/,/,-3,/,/,/,/,/
C[C@H](CO)N1C[C@H](C)[C@@H](CN(C)C(=O)c2cccnc2)Oc2cc(C#CC3(O)CCCC3)ccc2S1(=O)=O,/,/,4,/,/,/,/,/
COc1cccc2nc3c(C(=O)NCCN(C)C)cccc3cc12,-12,19*,-74,3,10,/,-5,30*
CC(C)C[C@H]1CN(CCCC[C@H]2CNC(=O)C(=O)N2CCc2ccc(O)cc2)C(=O)C(=O)N1Cc1ccccc1,25*,13*,0,10,2,/,7,3
COc1ccccc1N(CC(=O)NCC1CCCO1)C(=O)CNS(=O)(=O)c1ccc(Cl)cc1 (centres undefined),-1,0,3,-4,-11,/,/,/
O=C(Nc1nnc(SCCC2OCCO2)s1)C1CC(=O)N(c2ccccc2)C1 (centres undefined),1,0,2,-4,-12,1,/,/
CC(C)C#Cc1cnc2c(c1)C(=O)N([C@@H](C)CO)C[C@H](C)[C@H](CN(C)C(=O)c1ccccc1F)O2,/,/,2,/,/,/,/,/
O=C1SC(SCc2ccccc2)=N/C1=C\c1ccc(C(=O)O)cc1,7,4,0,3,4,8,/,/
COc1ccc2c(CC(=O)N3CCN(S(=O)(=O)c4ccc(F)cc4)CC3)coc2c1,7,73*,-3,8,-11,-1,12,6
Cc1cc(C)c(OCC(=O)OCC(=O)NNC(=O)c2ccccc2F)c(C)c1,3,22*,0,-7,7,-2,5,2

# Screening results (PubChem)
